Results from ChEMBL document CHEMBL2417437, “A hit to lead discovery of novel N-methylated imidazolo-, pyrrolo-, and pyrazolo-pyrimidines as potent and selective mTOR inhibitors” (Bioorg Med Chem Lett, 2013).

Assays:
[1] = biological target: T1, Phosphatidylinositol 4,5-bisphosphate 3-kinase catalytic subunit delta isoform (Homo sapiens, UniProt O00329); assay: Displacement of TAMRA-PIP3 from PI3Kdelta GRP-1 pleckstrin homology domain (unknown origin) assessed as formation of 3,4,5-inositoltriphosphate after 30 mins by fluorescence polarization assay
T1 sequence (O00329 whole entry): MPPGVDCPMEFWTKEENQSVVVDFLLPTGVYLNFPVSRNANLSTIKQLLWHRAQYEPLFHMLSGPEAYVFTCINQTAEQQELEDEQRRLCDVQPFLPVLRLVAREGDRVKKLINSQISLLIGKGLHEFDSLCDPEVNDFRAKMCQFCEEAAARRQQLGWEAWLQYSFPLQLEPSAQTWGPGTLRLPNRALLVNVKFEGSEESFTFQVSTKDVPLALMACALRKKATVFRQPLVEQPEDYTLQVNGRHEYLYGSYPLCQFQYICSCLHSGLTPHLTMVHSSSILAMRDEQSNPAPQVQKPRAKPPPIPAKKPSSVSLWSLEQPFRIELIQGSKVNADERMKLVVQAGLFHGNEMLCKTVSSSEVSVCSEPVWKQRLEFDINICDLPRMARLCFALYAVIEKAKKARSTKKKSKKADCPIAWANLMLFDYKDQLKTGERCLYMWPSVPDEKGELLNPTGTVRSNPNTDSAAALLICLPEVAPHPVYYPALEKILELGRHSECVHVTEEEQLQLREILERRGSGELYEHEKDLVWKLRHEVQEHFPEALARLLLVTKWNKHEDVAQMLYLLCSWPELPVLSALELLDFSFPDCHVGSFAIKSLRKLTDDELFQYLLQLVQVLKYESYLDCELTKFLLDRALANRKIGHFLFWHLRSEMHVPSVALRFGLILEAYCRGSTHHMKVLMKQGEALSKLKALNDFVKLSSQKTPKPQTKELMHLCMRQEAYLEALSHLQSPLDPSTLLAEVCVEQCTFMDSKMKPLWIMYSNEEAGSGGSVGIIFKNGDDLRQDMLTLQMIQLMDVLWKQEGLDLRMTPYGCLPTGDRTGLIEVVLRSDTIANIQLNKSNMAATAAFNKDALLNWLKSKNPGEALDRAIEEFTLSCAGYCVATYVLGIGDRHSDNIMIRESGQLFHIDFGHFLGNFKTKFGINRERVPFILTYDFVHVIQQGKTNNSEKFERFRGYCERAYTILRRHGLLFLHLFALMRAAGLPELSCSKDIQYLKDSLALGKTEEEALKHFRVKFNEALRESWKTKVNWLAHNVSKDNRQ

[2] = biological target: Phosphatidylinositol 4,5-bisphosphate 3-kinase catalytic subunit alpha isoform (Homo sapiens, UniProt P42336); assay: Displacement of TAMRA-PIP3 from PI3Kalpha GRP-1 pleckstrin homology domain (unknown origin) assessed as formation of 3,4,5-inositoltriphosphate after 30 mins by fluorescence polarization assay
Chain of Phosphatidylinositol 4,5-bisphosphate 3-kinase catalytic subunit alpha isoform (P42336 whole entry, the tested form may be a part, canonical isoform): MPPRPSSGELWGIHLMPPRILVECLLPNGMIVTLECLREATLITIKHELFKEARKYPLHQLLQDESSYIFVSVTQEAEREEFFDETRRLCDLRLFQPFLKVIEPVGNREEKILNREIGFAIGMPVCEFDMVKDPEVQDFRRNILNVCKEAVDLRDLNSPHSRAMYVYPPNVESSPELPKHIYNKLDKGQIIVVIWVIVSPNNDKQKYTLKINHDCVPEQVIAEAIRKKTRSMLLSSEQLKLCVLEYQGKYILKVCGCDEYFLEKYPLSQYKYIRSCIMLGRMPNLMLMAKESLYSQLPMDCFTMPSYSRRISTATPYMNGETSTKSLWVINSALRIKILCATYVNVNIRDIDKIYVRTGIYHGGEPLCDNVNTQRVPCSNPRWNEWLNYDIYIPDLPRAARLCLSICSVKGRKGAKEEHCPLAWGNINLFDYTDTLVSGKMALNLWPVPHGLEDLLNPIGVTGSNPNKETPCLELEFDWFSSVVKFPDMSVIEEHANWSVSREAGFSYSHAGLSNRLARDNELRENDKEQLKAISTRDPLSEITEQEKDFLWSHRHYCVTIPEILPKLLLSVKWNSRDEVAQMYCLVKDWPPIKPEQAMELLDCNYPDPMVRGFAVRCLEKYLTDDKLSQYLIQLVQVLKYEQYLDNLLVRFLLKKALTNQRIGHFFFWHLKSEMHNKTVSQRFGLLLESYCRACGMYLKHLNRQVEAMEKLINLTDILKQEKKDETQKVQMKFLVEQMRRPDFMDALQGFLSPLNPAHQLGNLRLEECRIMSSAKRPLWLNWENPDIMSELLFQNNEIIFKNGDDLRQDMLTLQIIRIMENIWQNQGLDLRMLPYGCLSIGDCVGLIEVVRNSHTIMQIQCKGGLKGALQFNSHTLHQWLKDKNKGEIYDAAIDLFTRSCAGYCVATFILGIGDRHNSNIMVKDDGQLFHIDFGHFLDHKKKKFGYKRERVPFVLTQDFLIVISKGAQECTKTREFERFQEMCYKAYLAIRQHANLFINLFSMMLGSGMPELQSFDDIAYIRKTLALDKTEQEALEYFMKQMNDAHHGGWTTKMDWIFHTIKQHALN

[3] = biological target: T2, Serine/threonine-protein kinase mTOR (Homo sapiens, UniProt P42345); assay: Inhibition of human recombinant mTOR (1360-2549) expressed in insect cells assessed as phosphorylation of recombinant (GFP)-4-EBP1 after 30 mins by LanthaScreen FRET assay
MCF7 = assay: Antiproliferative activity against human MCF7 cells expressing neo/Her2 assessed as cell viability after 3 days by CellTiter-Glo assay; type: functional, cell-based; conditions: MCF7, 72 h
In short: (§1)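 Three-day cell viability assay in PTEN-null NCI-PC3 prostate carcinoma cells and in MCF7 neo/HER2 cells, read as antiproliferative activity.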

[4] = biological target: T2, Serine/threonine-protein kinase mTOR; assay: Inhibition of mTOR in PTEN deficient human PC3 cells assessed as inhibition of p70S6K phosphorylation; type: cell-based, PC-3
PC-3 = assay: Antiproliferative activity against PTEN deficient human PC3 cells assessed as cell viability after 3 days by CellTiter-Glo assay; type: functional, cell-based; conditions: PC-3, 72 h; in short: as §1
[5] = biological target: T2, Serine/threonine-protein kinase mTOR; assay: Inhibition of mTOR in PTEN deficient human PC3 cells assessed as inhibition of Akt phosphorylation at Ser473; type: cell-based, PC-3
Homo sapiens [6] = organism: Homo sapiens; assay: Selectivity ratio of IC50 for PI3Kalpha (unknown origin) to Ki for human recombinant mTOR (1360-2549)
In short: (§2)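 Ratio of two biochemical values. The PI3K IC50 (PI3Kα or PI3Kδ) comes from a fluorescence polarization kinase assay. The mTOR Ki comes from a LanthaScreen FRET assay on the recombinant mTOR kinase domain. Each value is from at least two separate determinations, with typical variation under 30%.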

Homo sapiens [7] = organism: Homo sapiens; assay: Selectivity ratio of IC50 for PI3Kdelta (unknown origin) to Ki for human recombinant mTOR (1360-2549); in short: as §2
[8] = Apparent permeability across basolateral to apical side in MDCK cells; type: ADME, cell-based, Canis lupus familiaris; conditions: dog
[9] = Oral bioavailability in mouse at 25 mg/kg; type: ADME, organism-based; conditions: in vivo
In short: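 Mice were given a 25 mg/kg oral dose as a suspension in MCT. Bioavailability was reported as %F.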

[10] = Volume of distribution at steady state in iv dosed mouse; type: ADME, organism-based; conditions: in vivo, read-out: Vdss
[11] = Efflux ratio of apparent permeability in MDCK cells; type: ADME, cell-based, Canis lupus familiaris; conditions: dog
[12] = Plasma clearance in iv dosed mouse; type: ADME, organism-based
[13] = biological target: T2, Serine/threonine-protein kinase mTOR; assay: Inhibition of mTOR (unknown origin)

Row | SMILES | Ki [3] | Ki [1] | Ki [2] | EC50 (MCF7) | IC50 [4] | EC50 (PC-3) | IC50 [5] | other results
1 | CCNC(=O)Nc1ccc(-c2nc(N3CCOC[C@H]3C)c3c(ncn3C)n2)cc1 |  |  |  |  |  |  |  | IC50 [1]: 4000 nM; IC50 [2]: 5800 nM
2 | CCNC(=O)Nc1ccc(-c2nc(N3CCOC[C@@H]3C)c3nc(C(C)(C)O)n(C)c3n2)cc1 | 7 nM | 490 nM | 390 nM |  |  |  |  | 
3 | CCNC(=O)Nc1ccc(-c2nc(N3CCOC[C@@H]3C)c3c(n2)nc(C(C)(C)O)n3C)cc1 |  | 7300 nM | 7000 nM |  |  |  |  | 
4 | CCNC(=O)Nc1ccc(-c2nc(N3CCOC[C@@H]3C)c3ncn(C)c3n2)cc1 | 12 nM | 890 nM | 370 nM |  |  |  |  | 
5 | CCNC(=O)Nc1ccc(-c2nc(N3CCOC[C@@H]3C)c3ncn(CC)c3n2)cc1 | 8 nM | 630 nM | 380 nM |  |  |  |  | 
6 | CCNC(=O)Nc1ccc(-c2nc(N3CCOC[C@@H]3CC)c3c(n2)c(C)nn3C)cc1 |  | > 10000 nM | 5800 nM | 160 nM | 8 nM | 86 nM | 4 nM | 
7 | CCNC(=O)Nc1ccc(-c2nc(N3CCOC[C@@H]3CC)c3c(cnn3C)n2)cc1 | 1 nM | > 10000 nM | 3400 nM | 260 nM | 15 nM | 130 nM | 8 nM | 
8 | CCNC(=O)Nc1ccc(-c2nc(N3CCOC[C@@H]3C)c3c(ccn3C)n2)cc1 | 19 nM | > 10000 nM | > 10000 nM | 9000 nM | 110 nM | 1900 nM | 77 nM | 
9 | CCNC(=O)Nc1ccc(-c2nc(N3C[C@@H]4C[C@H]3CO4)c3c(cnn3C)n2)cc1 | 28 nM | 5150 nM | 5140 nM | 1700 nM | 270 nM | 2900 nM | 340 nM | 
10 | CCNC(=O)Nc1ccc(-c2nc(N3CCOCC3)c3c(ncn3C)n2)cc1 | 150 nM |  |  |  |  |  |  | 
11 | CCNC(=O)Nc1ccc(-c2nc(N3CCCOCC3)c3c(ncn3C)n2)cc1 |  |  |  |  | 8900 nM |  | 7200 nM | IC50 [1]: 7300 nM; Ratio (Homo sapiens [6]): 53; IC50 [2]: 6400 nM; Ratio (Homo sapiens [7]): 61
12 | CCNC(=O)Nc1ccc(-c2nc(N3CCOC[C@@H]3C)c3c(cnn3C)n2)cc1 | 8 nM | > 10000 nM | > 10000 nM | 760 nM | 47 nM | 420 nM | 8 nM | Papp B→A [8]: 8.6 ×10⁻⁶ cm/s; bioavailability [9]: 4.4%; Vd [10]: 0.36 L/kg; efflux ratio [11]: 0.55; clearance [12]: 13 mL/min/kg
13 | CCNC(=O)Nc1ccc(-c2nc(N3CCOC[C@@H]3C)c3c(ncn3C)n2)cc1 |  | > 10000 nM | > 10000 nM | 1300 nM |  | 290 nM |  | 
14 | CC(C)(O)c1nc2c(N3CCOCC3)nc(-c3cnc(N)nc3)nc2n1CCO |  | 4 nM | 2 nM |  |  |  |  | Ki [13]: 72 nM
15 | CCNC(=O)Nc1ccc(-c2nc(N3CCOC[C@@H]3C)c3c(ncn3CC)n2)cc1 |  | > 10000 nM | > 10000 nM |  |  |  |  | 
16 | CCNC(=O)Nc1ccc(-c2nc(N3CCOC[C@@H]3CC)c3c(ncn3C)n2)cc1 |  |  |  | 518 nM | 153 nM | 737 nM | 69 nM | IC50 [1]: > 10000 nM; Ratio (Homo sapiens [6]): > 2600; IC50 [2]: > 10000 nM; Ratio (Homo sapiens [7]): > 2600
17 | CCNC(=O)Nc1ccc(-c2nc(N3CCOC[C@@H]3CC)c3c(ccn3C)n2)cc1 | 6 nM | > 10000 nM | > 10000 nM | 420 nM | 40 nM | 280 nM | 11 nM | 
18 | CCNC(=O)Nc1ccc(-c2nc(N3CCOC[C@@H]3C)c3nc(C(C)(C)O)n(CCO)c3n2)cc1 | 9.5 nM | 160 nM | 190 nM |  |  |  |  | Ki [13]: 9 nM
